In ChEMBL document CHEMBL1141474, “Cryptolepine analogues containing basic aminoalkyl side-chains at C-11: synthesis, antiplasmodial activity, and cytotoxicity” (Bioorg Med Chem Lett, 2008):

Key:
HUVEC = assay: Cytotoxicity against HUVEC cells; type: cell-based; details: Homo sapiens
Plasmodium falciparum = assay: Antiplasmodial activity against chloroquine-resistant Plasmodium falciparum W2; type: functional, organism-based
[1] = Ratio of IC50 for human HUVEC cells to IC50 for Plasmodium falciparum W2; type: functional
Method in brief: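 Ratio of HUVEC (human umbilical vein endothelial cell) cytotoxicity IC50 to in vitro IC50 against the chloroquine-resistant P. falciparum W2 strain.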

SMILES	IC50 (HUVEC) [nM]	IC50 (Plasmodium falciparum) [nM]	Ratio IC50 [1]
CCN(CC)CCCC(C)Nc1c2ccccc2[n+](C)c2c1[nH]c1ccccc12.[Cl-] (stereo not drawn)	35	127	0.3
CN(C)CCNc1c2ccccc2[n+](C)c2c1[nH]c1ccccc12.[Cl-]	161	50	3.2
C[n+]1c2ccccc2c(NC2CCNCC2)c2[nH]c3ccccc3c21.[Cl-]	2040	44	46.4
CCN(CC)CCCNc1c2ccccc2[n+](C)c2c1[nH]c1ccccc12.[Cl-]	114	32	3.6
CC(CN(C)C)Nc1c2ccccc2[n+](C)c2c1[nH]c1ccccc12.[Cl-] (stereo not drawn)	617	132	4.7
C[n+]1c2ccccc2c(NCCCN2CCCCC2)c2[nH]c3ccccc3c21.[Cl-]	1160	36	32.3
CN(C)CC(C)(C)CNc1c2ccccc2[n+](C)c2c1[nH]c1ccccc12.[Cl-]	82	184	0.5
CCN(CC)CCNc1c2ccccc2[n+](C)c2c1[nH]c1ccccc12.[Cl-]	674	82	8.2
CC(C)NCCCNc1c2ccccc2[n+](C)c2c1[nH]c1ccccc12.[Cl-]	794	22	36.1
C[n+]1c2ccccc2cc2[n-]c3ccccc3c21.Cl [CRYPTOLEPINE HYDROCHLORIDE]	1180	755	1.6
CN(C)CCCNc1c2ccccc2[n+](C)c2c1[nH]c1ccccc12.[Cl-]	155	30	5.2
